AI-2 QS mod: modulates the Vibrio harveyi AI-2 quorum sensing system | Vibrio harveyi JMH597 AI-2 luminescence/OD600 ratio, 9 h; stronger effect = lower value; strain lacks LuxN and CqsS sensors; 0 = neutral-control median | activity change, % at 7.5 µM | 300,000 tested, 0.4% active | AID 2094; in the data active = activity change below about -75%, passing the limit was not always enough;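 also: luminescence divided by OD600 gain over 9 h not by final OD600 alone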
bovine MsrA act: activators of bovine methionine sulfoxide reductase A. purified bovine MsrA, absorbance read-out. activation, % at 10.6 µM. 360,000 tested, 0.3% active; in the data active = activation above about 7.5%
HTR2A ag: mouse HTR2A agonism via beta-arrestin recruitment | 360,000 tested, 0.66% active | activation, % at 7.6 µM | CHO-K1 mHTR2A beta-arrestin complementation, luminescence; percent of 30 µM serotonin response;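 active = activation above a run cutoff, the mean activation of all tested compounds plus 3 SD, cut at about 14% in these data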
Target sequence (P35363 whole entry, looked up): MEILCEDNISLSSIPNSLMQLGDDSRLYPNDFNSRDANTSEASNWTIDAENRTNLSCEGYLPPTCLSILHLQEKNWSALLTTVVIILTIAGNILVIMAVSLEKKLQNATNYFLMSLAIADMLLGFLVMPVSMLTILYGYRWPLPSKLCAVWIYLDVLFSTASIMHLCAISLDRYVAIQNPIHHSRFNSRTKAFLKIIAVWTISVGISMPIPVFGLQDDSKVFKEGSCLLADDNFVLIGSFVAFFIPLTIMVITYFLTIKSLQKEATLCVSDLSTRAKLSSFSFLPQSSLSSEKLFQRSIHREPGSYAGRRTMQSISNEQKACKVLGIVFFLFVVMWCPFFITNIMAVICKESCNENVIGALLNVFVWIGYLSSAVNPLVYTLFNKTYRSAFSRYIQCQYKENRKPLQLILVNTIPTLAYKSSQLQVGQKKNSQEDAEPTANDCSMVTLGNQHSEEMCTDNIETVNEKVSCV
Tb MetRS inh: blocks T. brucei methionyl-tRNA synthetase activity; purified T. brucei MetRS, ATP depletion, Kinase-Glo luminescence; inhibition, % at 11.9 µM; 360,000 tested, 0.4% active;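 active = inhibition above a per-plate cutoff of the control wells' mean inhibition plus 3 SD, cut at about 5.5% in these data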
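technique = Kinase-Glo luminescence, ATP depletion format | system = purified MetRS (methionyl-tRNA synthetase) enzyme from Trypanosoma brucei | timing = 15 min preincubation, 2 h reaction, all 25 °C | evaluation = percent inhibition versus plate control medians | dosing = single dose, 11.9 µM final nominal, 0.9% final DMSO | also added = substrates ATP, L-methionine and bulk Escherichia coli tRNA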
AHR activator: activates the human aryl hydrocarbon receptor | AHR-responsive luciferase reporter cells, luminescence | activation, % at 5 µM | AID 2796 | 320,000 tested, 2.5% active | P35869; in the data active = activation above about 47%
MsrA inhibitor: inhibits bovine methionine sulfoxide reductase A; inhibition, % at 15.5 µM; 360,000 tested, 0.75% active; AID 651718; purified bovine MsrA, absorbance read-out; in the data active = inhibition above about 4.5%
Numbers stand for hits; n = inactive; x = no result given. Sampled rows, rich in hits. Any-hit rate of the full collection: about 4.4%.

SMILES	AI-2 QS mod	bovine MsrA act	HTR2A ag	Tb MetRS inh	AHR activator	MsrA inhibitor
Cc1cccc(OCc2nnc(-c3ccc(F)cc3)o2)c1	x	n	n	n	n	n
CCCCC(=O)Nc1cccc(-c2csc(-c3ccccc3)n2)c1	n	n	n	n	69	n
CCOc1ccccc1N1CCN(C(=O)c2cc3cc(OC)ccc3[nH]2)CC1	n	n	n	n	n	x
Cc1ccc(-c2cc(C(=O)Nc3cccnc3)c3ccccc3n2)o1	n	n	n	n	n	n
COc1cc(Nc2cc(C)n(-c3cc(OC)cc(OC)c3)c(=O)c2)cc(OC)c1	x	x	x	x	x	n
NC(=O)c1c(N)[nH]c(C(=O)c2ccccc2)c1-c1ccc(Br)cc1	x	x	x	x	x	n
CCn1cnc2c(NCCc3cccnc3)nc(C#N)nc21	x	n	n	n	71	n
O=C(Nc1ccc2c(c1)CN(Cc1ccc(CO)o1)CC2)c1ccc(C(F)(F)F)cc1	n	n	n	n	55	n
COc1ccccc1NC(=O)c1cc(-c2ccc(C)o2)nc2ccccc12	n	n	n	n	72	n
COC(=O)C1=C(C)N(Cc2ccccc2C(F)(F)F)C(=NCc2cccc(C(F)(F)F)c2)NC1CCc1ccccc1 (stereo not drawn)	x	x	x	x	x	n
CCOC(=O)c1ccc(NC(=O)COc2ccccc2CNCCc2ccccc2)cc1	n	n	n	n	50	n
Cc1ccc(C(=O)Nc2nccc(-c3cccs3)n2)cc1	n	n	n	n	70.8	n
Cc1ccc(S(=O)(=O)NC(C(=O)N2CCN(S(=O)(=O)c3cccc(F)c3)CC2)C(C)C)cc1 (stereo not drawn)	x	n	n	n	x	n
O=C(Nc1ccccc1OC(F)F)c1ccc(N2CCCC2=O)cc1	x	n	n	n	x	n
CCCCc1c(-c2ccccc2OC)ncn1Cc1ccc(F)cc1F	x	x	x	x	x	n
Cc1cc2c(nc1C)CCCN2S(=O)(=O)c1ccc(F)cc1	x	x	x	x	x	n
Nc1[nH]c(N=NC(=O)c2ccccc2)c2ccccc12	n	n	n	n	n	n
O=C(Cc1cccs1)NCCSc1c(-c2ccc(Cl)cc2)[nH]c2ccccc12	n	n	n	n	51	n
Nc1cccn2c(-c3ccc(Cl)cc3)cnc12	n	n	n	n	70	n
Cc1ccc(-n2nc(C)c3c2OC(N)=C(C#N)C3c2ccccc2F)cc1 (stereo not drawn)	n	n	n	n	66	n
CCCN(CCC)CCNC(=O)C1c2ccccc2C(=O)N2CCc3ccccc3C12 (stereo not drawn)	n	n	n	n	n	n
Cc1cccnc1NC(=O)Nc1ccc(Cl)cc1	n	n	n	n	74	n
COc1cc(Cl)ccc1NC(=O)COc1ccccc1C(=O)NN	n	n	n	n	77	n
CCc1ccc(NC(=O)CSc2nnc(-c3cnccn3)n2C)cc1	n	n	n	n	n	n
CCSc1n[nH]c2nc3c(c(=O)n12)C1(CCCC1)Cc1ccccc1-3	n	n	n	n	51	n
SMILES	AI-2 QS mod	bovine MsrA act	HTR2A ag	Tb MetRS inh	AHR activator	MsrA inhibitor
O=S(=O)(c1cc(Cl)ccc1Br)N1CCCCC1	n	n	n	n	n	n
O=C(Nc1ccccc1)c1cc(Cl)nc2ccccc12	n	n	n	n	49	n
O=C(Nc1ccc2nc(-c3cccnc3)[nH]c2c1)c1ccccc1F	n	n	n	n	n	n
O=C(NC(=S)Nc1nc2c(s1)CSc1ccccc1-2)c1ccccc1	n	n	n	n	69	n
Cc1cccc(NC(=O)c2cc(-c3ccc(C)s3)nc3ccccc23)n1	n	n	n	n	56	n
O=C(CCc1nc2ccccc2c(=O)[nH]1)N1CCCc2ccccc21	x	n	n	n	n	n
O=C(Nc1ccc(Cl)cc1)C1=Cc2ccccc2OC1	n	n	n	n	72	n
CC(=O)N1CCOc2ccc(S(=O)(=O)NCC3CCC(C(=O)Nc4ccc(C)cn4)CC3)cc21 (stereo not drawn)	n	n	n	n	n	n
COc1cc(C(=O)Nc2cc(C)ccn2)cc(OC)c1OC	n	n	n	n	56	n
Cc1cc(C)c(C#N)c(SCC(=O)C(C)(C)C)n1	n	n	n	n	59.2	n
CCn1cc(Br)c(C(=O)Nc2sc3c(c2C(N)=O)CCCC3)n1	n	n	n	n	57	x

High-throughput results from PubChem BioAssay.
